# ChEMBL document CHEMBL1153559, “Role of a sodium-dependent symporter homologue in the thermosensitivity of beta-lactam antibiotic resistance and cell wall composition in Staphylococcus aureus” (2008)
# Bridge positions count the residues as written; N and C are the ends. Square brackets hold non-standard residues; d marks the D form. Peptide text beside a SMILES is read from it. * marks the point of attachment. Ileψ(thiazoline)Cys = CC[C@H](C)[C@H](N)C1=N[C@H](C(=O)*)CS1; dOrn = NCCC[C@@H](N)C(=O)O
# How the values were obtained:
# Type in all cases: functional
# Staphylococcus aureus [1] = experiment: Antimicrobial activity against methicillin-resistant Staphylococcus aureus COL at 42 degC by population analysis method
# In short: (§1)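 Population analysis: S. aureus cultures were grown overnight in TSB, then plated at different cell concentrations on agar containing twofold serial methicillin concentrations. Colonies were counted after 48 h of incubation at 37 or 42°C, giving a methicillin resistance profile.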
# Staphylococcus aureus [2] = experiment: Antimicrobial activity against methicillin-resistant Staphylococcus aureus COL at 37 degC by population analysis method; in short: as §1
# Staphylococcus aureus [3] = experiment: Antimicrobial activity against methicillin-resistant Staphylococcus aureus COL transposon mutant C245 harboring Tn551 gene at 42 degC by population analysis method; in short: as §1
# Staphylococcus aureus [4] = experiment: Antimicrobial activity against SCCmec type 1 methicillin-resistant Staphylococcus aureus COL C245Td expressing symporter gene smr1 at 37 degC incubated for 24 hrs by E-test
# Staphylococcus aureus [5] = experiment: Antimicrobial activity against SCCmec type 1 methicillin-resistant Staphylococcus aureus COL D19455 expressing symporter gene smr1 at 37 degC incubated for 24 hrs by E-test; settings: COL D19455, 24 h
# Staphylococcus aureus [6] = experiment: Antimicrobial activity against SCCmec type 1 methicillin-resistant Staphylococcus aureus COL 319 expressing symporter gene smr1 at 37 degC incubated for 24 hrs by E-test; settings: COL 319, 24 h
# Staphylococcus aureus [7] = experiment: Antimicrobial activity against SCCmec type 1 methicillin-resistant Staphylococcus aureus COL E3005 expressing symporter gene smr1 at 42 degC incubated for 24 hrs by E-test; settings: COL E3005, 24 h
# Staphylococcus aureus [8] = experiment: Antimicrobial activity against SCCmec type 1 methicillin-resistant Staphylococcus aureus COL RUSA11-T3 expressing symporter gene smr1 at 42 degC incubated for 24 hrs by E-test; settings: COL RUSA11-T3, 24 h
# Staphylococcus aureus [9] = experiment: Antimicrobial activity against SCCmec type 1 methicillin-resistant Staphylococcus aureus COL E3005-T4 expressing symporter gene smr1 at 42 degC incubated for 24 hrs by E-test; settings: COL E3005-T4, 24 h
# Staphylococcus aureus [10] = experiment: Antimicrobial activity against SCCmec type 1 methicillin-resistant Staphylococcus aureus COL 404 expressing symporter gene smr1 at 37 degC incubated for 24 hrs by E-test; settings: COL 404, 24 h
# Staphylococcus aureus [11] = experiment: Antimicrobial activity against SCCmec type 1 methicillin-resistant Staphylococcus aureus COL D19455-T2 expressing symporter gene smr1 at 42 degC incubated for 24 hrs by E-test; settings: COL D19455-T2, 24 h
# Staphylococcus aureus [12] = experiment: Antimicrobial activity against SCCmec type 4 methicillin-resistant Staphylococcus aureus COL MW2 expressing symporter gene smr1 at 37 degC incubated for 24 hrs by E-test; settings: COL MW2, 24 h
# Staphylococcus aureus [13] = experiment: Antimicrobial activity against SCCmec type 1 methicillin-resistant Staphylococcus aureus COL RUSA11-T3 expressing symporter gene smr1 at 37 degC incubated for 24 hrs by E-test; settings: COL RUSA11-T3, 24 h
# Staphylococcus aureus [14] = experiment: Antimicrobial activity against SCCmec type 3 methicillin-resistant Staphylococcus aureus COL 301 expressing symporter gene smr1 at 42 degC incubated for 24 hrs by E-test; settings: COL 301, 24 h
# Staphylococcus aureus [15] = experiment: Antimicrobial activity against SCCmec type 1 methicillin-resistant Staphylococcus aureus COL E2125-T2 expressing symporter gene smr1 at 42 degC incubated for 24 hrs by E-test; settings: COL E2125-T2, 24 h
# Staphylococcus aureus [16] = experiment: Antimicrobial activity against SCCmec type 4 methicillin-resistant Staphylococcus aureus COL MW2 expressing symporter gene smr1 at 42 degC incubated for 24 hrs by E-test; settings: COL MW2, 24 h
# Staphylococcus aureus [17] = experiment: Antimicrobial activity against SCCmec type 1 methicillin-resistant Staphylococcus aureus COL 319-T1 expressing symporter gene smr1 at 37 degC incubated for 24 hrs by E-test; settings: COL 319-T1, 24 h
# Staphylococcus aureus [18] = experiment: Antimicrobial activity against SCCmec type 1 methicillin-resistant Staphylococcus aureus COL E3005 expressing symporter gene smr1 at 37 degC incubated for 24 hrs by E-test; settings: COL E3005, 24 h
# Staphylococcus aureus [19] = experiment: Antimicrobial activity against SCCmec type 1 methicillin-resistant Staphylococcus aureus COL C245Td expressing symporter gene smr1 at 42 degC incubated for 24 hrs by E-test
# Staphylococcus aureus [20] = experiment: Antimicrobial activity against SCCmec type 1 methicillin-resistant Staphylococcus aureus COL D19455-T2 expressing symporter gene smr1 at 37 degC incubated for 24 hrs by E-test; settings: COL D19455-T2, 24 h
# Staphylococcus aureus [21] = experiment: Antimicrobial activity against SCCmec type 4 methicillin-resistant Staphylococcus aureus COL MW2-T expressing symporter gene smr1 at 42 degC incubated for 24 hrs by E-test
# Staphylococcus aureus [22] = experiment: Antimicrobial activity against SCCmec type 1 methicillin-resistant Staphylococcus aureus COL 404-T3 expressing symporter gene smr1 at 37 degC incubated for 24 hrs by E-test; settings: COL 404-T3, 24 h
# Staphylococcus aureus [23] = experiment: Antimicrobial activity against SCCmec type 1 methicillin-resistant Staphylococcus aureus COL 319-T1 expressing symporter gene smr1 at 42 degC incubated for 24 hrs by E-test; settings: COL 319-T1, 24 h
# Staphylococcus aureus [24] = experiment: Antimicrobial activity against SCCmec type 1 methicillin-resistant Staphylococcus aureus COL 319 expressing symporter gene smr1 at 42 degC incubated for 24 hrs by E-test; settings: COL 319, 24 h
# Staphylococcus aureus [25] = experiment: Antimicrobial activity against SCCmec type 1 methicillin-resistant Staphylococcus aureus COL E2125 expressing symporter gene smr1 at 42 degC incubated for 24 hrs by E-test; settings: COL E2125, 24 h
# Staphylococcus aureus [26] = experiment: Antimicrobial activity against SCCmec type 3 methicillin-resistant Staphylococcus aureus COL 301 expressing symporter gene smr1 at 37 degC incubated for 24 hrs by E-test; settings: COL 301, 24 h
# Staphylococcus aureus [27] = experiment: Antimicrobial activity against SCCmec type 1 methicillin-resistant Staphylococcus aureus COL E2125 expressing symporter gene smr1 at 37 degC incubated for 24 hrs by E-test; settings: COL E2125, 24 h
# Staphylococcus aureus [28] = experiment: Antimicrobial activity against SCCmec type 1 methicillin-resistant Staphylococcus aureus COL RUSA11 expressing symporter gene smr1 at 37 degC incubated for 24 hrs by E-test; settings: COL RUSA11, 24 h
# Staphylococcus aureus [29] = experiment: Antimicrobial activity against SCCmec type 1 methicillin-resistant Staphylococcus aureus COL E2125-T2 expressing symporter gene smr1 at 37 degC incubated for 24 hrs by E-test; settings: COL E2125-T2, 24 h
# Staphylococcus aureus [30] = experiment: Antimicrobial activity against SCCmec type 1 methicillin-resistant Staphylococcus aureus COL RUSA11 expressing symporter gene smr1 at 42 degC incubated for 24 hrs by E-test; settings: COL RUSA11, 24 h
# Staphylococcus aureus [31] = experiment: Antimicrobial activity against SCCmec type 3 methicillin-resistant Staphylococcus aureus COL 301-T6 expressing symporter gene smr1 at 42 degC incubated for 24 hrs by E-test; settings: COL 301-T6, 24 h
# Staphylococcus aureus [32] = experiment: Antimicrobial activity against SCCmec type 3 methicillin-resistant Staphylococcus aureus COL 301-T6 expressing symporter gene smr1 at 37 degC incubated for 24 hrs by E-test; settings: COL 301-T6, 24 h
# Staphylococcus aureus [33] = experiment: Antimicrobial activity against SCCmec type 1 methicillin-resistant Staphylococcus aureus COL 404-T3 expressing symporter gene smr1 at 42 degC incubated for 24 hrs by E-test; settings: COL 404-T3, 24 h
# Staphylococcus aureus [34] = experiment: Antimicrobial activity against SCCmec type 1 methicillin-resistant Staphylococcus aureus COL 404 expressing symporter gene smr1 at 42 degC incubated for 24 hrs by E-test; settings: COL 404, 24 h
# Staphylococcus aureus [35] = experiment: Antimicrobial activity against SCCmec type 4 methicillin-resistant Staphylococcus aureus COL MW2-T expressing symporter gene smr1 at 37 degC incubated for 24 hrs by E-test
# Staphylococcus aureus [36] = experiment: Antimicrobial activity against SCCmec type 1 methicillin-resistant Staphylococcus aureus COL D19455 expressing symporter gene smr1 at 42 degC incubated for 24 hrs by E-test; settings: COL D19455, 24 h
# Staphylococcus aureus [37] = experiment: Antimicrobial activity against SCCmec type 1 methicillin-resistant Staphylococcus aureus COL E3005-T4 expressing symporter gene smr1 at 37 degC incubated for 24 hrs by E-test; settings: COL E3005-T4, 24 h
smiles,measurement,setting,value
CC[C@H](C)[C@H](N)C1=N[C@H](C(=O)N[C@@H](CC(C)C)C(=O)N[C@H](CCC(=O)O)C(=O)N[C@H](C(=O)N[C@H]2CCCCNC(=O)[C@H](CC(N)=O)NC(=O)[C@@H](CC(=O)O)NC(=O)[C@H](Cc3cnc[nH]3)NC(=O)[C@@H](Cc3ccccc3)NC(=O)[C@H]([C@@H](C)CC)NC(=O)[C@@H](CCCN)NC2=O)[C@@H](C)CC)CS1 [BACITRACIN] ({Ileψ(thiazoline)Cys}-L[dE]IK[dOrn]I[dF]H[dD]N; lactam 4-C),MIC,Staphylococcus aureus [1],50 µg/mL
same,MIC,Staphylococcus aureus [2],50 µg/mL
C[C@@H]1O[C@@H]1P(=O)(O)O [FOSFOMYCIN],MIC,Staphylococcus aureus [1],25 µg/mL
same,MIC,Staphylococcus aureus [2],50 µg/mL
N[C@@H]1CONC1=O [CYCLOSERINE],MIC,Staphylococcus aureus [1],50 µg/mL
same,MIC,Staphylococcus aureus [2],50 µg/mL
CN(C)[C@@H]1C(O)=C(C(N)=O)C(=O)[C@@]2(O)C(O)=C3C(=O)c4c(O)cccc4[C@@](C)(O)[C@H]3C[C@@H]12 [TETRACYCLINE],MIC,Staphylococcus aureus [1],100 µg/mL
same,MIC,Staphylococcus aureus [2],100 µg/mL
COc1cccc(OC)c1C(=O)N[C@@H]1C(=O)N2[C@@H]1SC(C)(C)[C@@H]2C(=O)O [METHICILLIN],MIC,Staphylococcus aureus [3],400 µg/mL
Cc1onc(-c2ccccc2)c1C(=O)N[C@@H]1C(=O)N2[C@@H]1SC(C)(C)[C@@H]2C(=O)O [OXACILLIN],MIC,Staphylococcus aureus [4],> 256 µg/mL
same,MIC,Staphylococcus aureus [5],1 µg/mL
same,MIC,Staphylococcus aureus [6],> 256 µg/mL
same,MIC,Staphylococcus aureus [7],0.5 µg/mL
same,MIC,Staphylococcus aureus [8],0.25 µg/mL
same,MIC,Staphylococcus aureus [9],0.38 µg/mL
same,MIC,Staphylococcus aureus [10],> 256 µg/mL
same,MIC,Staphylococcus aureus [11],0.25 µg/mL
same,MIC,Staphylococcus aureus [12],0.75 µg/mL
same,MIC,Staphylococcus aureus [13],4 µg/mL
same,MIC,Staphylococcus aureus [14],1 µg/mL
same,MIC,Staphylococcus aureus [15],0.5 µg/mL
same,MIC,Staphylococcus aureus [16],0.75 µg/mL
same,MIC,Staphylococcus aureus [17],> 256 µg/mL
same,MIC,Staphylococcus aureus [18],1.5 µg/mL
same,MIC,Staphylococcus aureus [19],> 256 µg/mL
same,MIC,Staphylococcus aureus [20],64 µg/mL
same,MIC,Staphylococcus aureus [21],0.75 µg/mL
same,MIC,Staphylococcus aureus [22],> 256 µg/mL
same,MIC,Staphylococcus aureus [23],> 256 µg/mL
same,MIC,Staphylococcus aureus [24],0.75 µg/mL
same,MIC,Staphylococcus aureus [25],0.25 µg/mL
same,MIC,Staphylococcus aureus [26],> 256 µg/mL
same,MIC,Staphylococcus aureus [27],1 µg/mL
same,MIC,Staphylococcus aureus [28],0.5 µg/mL
same,MIC,Staphylococcus aureus [29],128 µg/mL
same,MIC,Staphylococcus aureus [30],0.19 µg/mL
same,MIC,Staphylococcus aureus [31],16 µg/mL
same,MIC,Staphylococcus aureus [32],> 256 µg/mL
same,MIC,Staphylococcus aureus [33],> 256 µg/mL
same,MIC,Staphylococcus aureus [34],1 µg/mL
same,MIC,Staphylococcus aureus [35],8 µg/mL
same,MIC,Staphylococcus aureus [36],0.25 µg/mL
same,MIC,Staphylococcus aureus [37],12 µg/mL
CN[C@H](CC(C)C)C(=O)N[C@H]1C(=O)N[C@@H](CC(N)=O)C(=O)N[C@H]2C(=O)N[C@H]3C(=O)N[C@H](C(=O)N[C@H](C(=O)O)c4cc(O)cc(O)c4-c4cc3ccc4O)[C@H](O)c3ccc(c(Cl)c3)Oc3cc2cc(c3O[C@@H]2O[C@H](CO)[C@@H](O)[C@H](O)[C@H]2O[C@H]2C[C@](C)(N)[C@H](O)[C@H](C)O2)Oc2ccc(cc2Cl)[C@H]1O [VANCOMYCIN],MIC,Staphylococcus aureus [1],3 µg/mL
same,MIC,Staphylococcus aureus [2],1.5 µg/mL
